In ChEMBL document CHEMBL1141358, “Antioxidant phenylpropanoid-substituted epicatechins from Trichilia catigua” (J Nat Prod, 2007):
pIC50: −log10 of the molar value. Activity calls are given as the source filed them. The calls are words filed in the database; no cut-off is given here.

Columns and labels:
[1] = DPPH radical scavenging activity; format: functional
How it was run: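 Samples dissolved in EtOH and diluted to 500, 100, 50 and 10 µg/mL (concentrations before mixing). Each 20 µL aliquot was mixed immediately with 180 µL DPPH, with an EtOH blank. After 20 min, A517 was read. Scavenging was taken as the fall in DPPH absorbance relative to a sample-free DPPH control. IC50 was interpolated from concentration-inhibition curves as the mean of triplicates.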

PC-12 [2] = test: Neurotrophic effect in rat PC12 cells; format: functional, cell-based
How it was run: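 PC12 cells without NGF were exposed to test compounds at 1–100 µM and examined for neurotrophic activity.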

PC-12 [3] = test: Neurotrophic effect in rat NGF-induced PC12 cells upto 100 uM; format: functional, cell-based
How it was run: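 PC12 cells were co-treated with NGF and test compounds at 1–100 µM, then checked for neurotrophic effects.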

Structure (SMILES) | pIC50 [1] | Activity (PC-12 [2]) | Activity (PC-12 [3])
Oc1cc(O)c2c(c1)O[C@H](c1ccc(O)c(O)c1)[C@@H](O)C2 [CATECHIN] | 5.00 | – | –
COC(=O)C[C@@H]1c2cc(O)c(O)cc2Oc2cc(O)c3c(c21)O[C@H](c1ccc(O)c(O)c1)[C@H](O)C3 [CATIGUANIN A] | 5.15 | inactive | inactive
O=C1C[C@@H](c2ccc(O)c(O)c2)c2c(cc(O)c3c2O[C@H](c2ccc(O)c(O)c2)[C@H](O)C3)O1 [CINCHONAIN IA] | 5.03 | inactive | inactive

The next compounds have a higher pIC50 [1] than those just listed; values first:

pIC50 [1] | Structure (SMILES) | Activity (PC-12 [2]) | Activity (PC-12 [3])
5.17 | COC(=O)C[C@H]1c2cc(O)c(O)cc2Oc2cc(O)c3c(c21)O[C@H](c1ccc(O)c(O)c1)[C@H](O)C3 [CATIGUANIN B] | – | –
5.29 | O=C1C[C@H](c2ccc(O)c(O)c2)c2c(cc(O)c3c2O[C@H](c2ccc(O)c(O)c2)[C@H](O)C3)O1 [CINCHONAIN IB] | – | –
5.60 | O=C1C[C@H](c2ccc(O)c(O)c2)c2c(O)cc3c(c2O1)C[C@@H](O)[C@@H](c1ccc(O)c(O)c1)O3 [CINCHONAIN IC] | – | –
5.64 | O=C1C[C@@H](c2ccc(O)c(O)c2)c2c(O)cc3c(c2O1)C[C@@H](O)[C@@H](c1ccc(O)c(O)c1)O3 [CINCHONAIN ID] | – | –
